# Measured values: ChEMBL document CHEMBL1145010, “Stereoselective synthesis of beta-lactams with polyaromatic imines: entry to new and novel anticancer agents” (2003)
# Experiments:
# [1] = (§1) In Vitro cytotoxicity against human cancer cell line, SKOV; assay type: functional, Cancer cell lines
# Outline: (§2)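 MTT cytotoxicity assay across a panel of nine human cancer cell lines, run in the institutional Pharmacology and Analytic Core Laboratory by a previously described protocol. Cisplatin and a diamide were included as reference controls. Activity above 20 μM/mL was regarded as not significant.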
# [2] = (§3) In Vitro cytotoxicity against human cancer cell line, MDA-213; assay type: functional, Cancer cell lines; outline: as §2
# HL-60 = test: In Vitro cytotoxicity against human cancer cell line, HL-60; assay type: functional; outline: as §2
# [3] = (§4) In Vitro cytotoxicity against human cancer cell line, BRO; assay type: functional, Cancer cell lines; outline: as §2
# MCF7 = test: In Vitro cytotoxicity against human cancer cell line, MCF-7; assay type: functional; outline: as §2
# OVCAR = test: In Vitro cytotoxicity against human cancer cell line, OVCAR; assay type: functional; outline: as §2
# K562 = test: In Vitro cytotoxicity against human cancer cell line, K-562; assay type: functional; outline: as §2
# HT-29 = test: In Vitro cytotoxicity against human cancer cell line, HT-29; assay type: functional; outline: as §2
# PC-3 = test: In Vitro cytotoxicity against human cancer cell line, PC-3; assay type: functional; outline: as §2
# Cancer cell lines [4] = test: as §1; assay type: functional; outline: as §2
# Cancer cell lines [5] = test: as §3; assay type: functional; outline: as §2
# Cancer cell lines [6] = test: as §4; assay type: functional; outline: as §2
Molecule,Cytotoxicity [1] [µM],Cytotoxicity [2] [µM],Cytotoxicity (HL-60) [µM],Cytotoxicity [3] [µM],Cytotoxicity (MCF7) [µM],Cytotoxicity (OVCAR) [µM],Cytotoxicity (K562) [µM],Cytotoxicity (HT-29) [µM],Cytotoxicity (PC-3) [µM],Cytotoxicity (Cancer cell lines [4]) [µM],Cytotoxicity (Cancer cell lines [5]) [µM],Cytotoxicity (Cancer cell lines [6]) [µM]
CC(=O)OC1C(=O)N(c2ccccc2)C1c1cc2c3ccccc3ccc2c2ccccc12 (stereo not given),>20,>20,>20,>20,>20,>20,>20,>20,>20,–,–,–
CN1CCN(C(=O)CCC(=O)Nc2cc3c4ccccc4ccc3c3ccccc23)CC1,11.05,12.23,9.41,33.64,40,18.11,12.7,16.7,27.29,–,–,–
CC(=O)OC1C(=O)N(c2cc3c4ccccc4ccc3c3ccccc23)[C@H]1c1ccccn1 (stereo not given in full),9,14.46,2.5,11,14.93,–,2.5,15.9,–,–,–,–
CC(=O)OC1C(=O)N(c2ccc3ccc4cccc5ccc2c3c45)[C@H]1c1ccccc1 (stereo not given in full),>20,>20,>20,>20,>20,>20,>20,>20,>20,–,–,–
O=C1C(Oc2ccccc2)[C@H](c2ccccc2)N1c1cc2ccccc2c2ccccc12 (stereo not given in full),>20,>20,>20,>20,>20,>20,>20,>20,>20,–,–,–
CISPLATIN,–,–,1.66,–,10.1,3.99,2.33,17,4.66,5.99,12.3,7.66
CC(=O)OC1C(=O)N(c2cccc3ccccc23)[C@@H]1c1ccccc1 (stereo not given in full),>20,>20,>20,>20,>20,>20,>20,>20,>20,–,–,–
CC(=O)OC1C(=O)N(c2cc3ccccc3c3ccccc23)[C@H]1c1ccccc1 (stereo not given in full),18,12.49,5.21,10.48,10.09,18,4,10.49,9.3,–,–,–
O=C1C(Oc2ccccc2)[C@H](c2ccccc2)N1c1cc2c3ccccc3ccc2c2ccccc12 (stereo not given in full),>20,>20,>20,>20,>20,>20,>20,>20,>20,–,–,–
O=C1c2ccccc2C(=O)N1C1C(=O)N(c2cc3c4ccccc4ccc3c3ccccc23)[C@H]1c1ccccc1 (stereo not given in full),>20,>20,>20,>20,>20,>20,>20,>20,>20,–,–,–
CC(=O)OC1C(=O)N(c2cccc3cc4c(cc23)Cc2cc3ccccc3cc2-4)[C@H]1c1ccccc1 (stereo not given in full),>20,>20,>20,>20,>20,>20,>20,>20,>20,–,–,–
CC(=O)OC1C(=O)N(c2cc3c4ccccc4ccc3c3ccccc23)[C@H]1c1ccccc1 (stereo not given in full),6.88,11.98,3.64,10.84,9.81,4.17,4.33,5.66,16.32,–,–,–
CC(=O)OC1C(=O)N(c2cccc3cc4ccccc4cc23)[C@@H]1c1ccccc1 (stereo not given in full),>20,>20,>20,>20,>20,>20,>20,>20,>20,–,–,–
